Source: ChEMBL document CHEMBL1154050, “Design, synthesis and hypolipidemic activity of novel 2-(naphthalen-2-yloxy)propionic acid derivatives as desmethyl fibrate analogs” (2009)
Activity calls are given as the source filed them. The rule behind the calls is not given here.

What was measured:
Type in all cases: functional
[1] = test system: Rattus norvegicus; test: Antihyperlipidemic activity in high-cholesterol diet fed Wistar albino rat model assessed as reduction in serum total cholesterol level at 20 mg/kg, po; set-up: scale not given: the % may be the effect or the level left
Summary of the method: (§1)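 Adult male rats given high cholesterol diet (2% cholesterol, 1% cholic acid) for 14 days, dosed orally at 20 mg/kg in 0.5% CMC on days 8–14. Normal-chow and HCD vehicle controls were included, n=6 per group. After a 12 h fast on day 14, tail blood was taken under mild ether anesthesia. Serum TC, TG and HDL were measured by kit spectrophotometry, and LDL was calculated by Friedewald's formula. Values are percent change versus the HCD control.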

[2] = test system: Rattus norvegicus; test: Antihyperlipidemic activity in high-cholesterol diet fed Wistar albino rat model assessed as reduction in serum triglyceride level at 20 mg/kg, po; set-up: scale not given: the % may be the effect or the level left; summary of the method: as §1
[3] = test system: Rattus norvegicus; test: Antihyperlipidemic activity in high-cholesterol diet fed Wistar albino rat model assessed as increase in serum HDL level at 20 mg/kg, po; summary of the method: as §1
[4] = test system: Rattus norvegicus; test: Antihyperlipidemic activity in high-cholesterol diet fed Wistar albino rat model assessed as reduction in serum LDL level at 20 mg/kg, po; set-up: scale not given: the % may be the effect or the level left; summary of the method: as §1
[5] = test system: Rattus norvegicus; test: Antihyperlipidemic activity in high-cholesterol diet fed Wistar albino rat model assessed as ratio of LDL level to HDL level at 20 mg/kg, po
Summary of the method: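 The ratio was calculated from group mean LDL and mean HDL. It used the HCD rat model (2% cholesterol, 1% cholic acid, 14 days), oral dosing at 20 mg/kg in 0.5% CMC on days 8–14, and n=6. Serum was taken from tail blood after a 12 h fast. HDL was measured by kit and LDL was derived by Friedewald's formula.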

Row | SMILES | Activity [1] | Activity [2] | Activity [3] | Activity [4] | Ratio [5]
1 | CCSc1nnc(C(C)Oc2ccc3ccccc3c2)n1-c1ccccc1 (centres undefined) | 19.44% | 19.07% | 51.21% | 19.15% | 3.4
2 | CC(C)=NNC(=O)C(C)Oc1ccc2ccccc2c1 (centres undefined) | inactive | – | Active | – | 6.1
3 | C/C(=N\NC(=O)C(C)Oc1ccc2ccccc2c1)c1ccc(Br)cc1 (centres undefined) | inactive | – | Active | – | 6.04
4 | CC(Oc1ccc2ccccc2c1)c1n[nH]c(=S)n1-c1ccccc1 (centres undefined) | inactive | inactive | 47.78% | Active | 3.75
5 | CC(Oc1ccc2ccccc2c1)C(=O)O (centres undefined) | – | – | Active | Active | –
6 | COc1ccc(NC(=O)C(C)Oc2ccc3ccccc3c2)cc1 (centres undefined) | inactive | – | Active | – | 5.19
7 | C=CCNC(=S)NNC(=O)C(C)Oc1ccc2ccccc2c1 (centres undefined) | inactive | – | Active | – | 8.16
8 | CC(Oc1ccc2ccccc2c1)c1n[nH]c(=S)o1 (centres undefined) | 16.18% | 26.78% | 55.42% | 19.58% | 3.29
9 | CC(Oc1ccc2ccccc2c1)C(=O)NNC(=S)Nc1ccccc1 (centres undefined) | inactive | – | Active | – | 5.7
10 | CC(Oc1ccc2ccccc2c1)C(=O)N/N=C/c1ccc([N+](=O)[O-])cc1 (centres undefined) | inactive | inactive | Active | – | 4.74
11 | Cc1ccc(C)c(OCCCC(C)(C)C(=O)O)c1 [GEMFIBROZIL] | 4.68% | 22.23% | 25.18% | – | 4.81
12 | CCNC(=S)NNC(=O)C(C)Oc1ccc2ccccc2c1 (centres undefined) | inactive | – | Active | – | 6.71
13 | COc1ccc(/C=N/NC(=O)C(C)Oc2ccc3ccccc3c2)cc1 (centres undefined) | inactive | – | Active | – | 5.4
14 | CCn1c(C(C)Oc2ccc3ccccc3c2)n[nH]c1=S (centres undefined) | inactive | 20.88% | 48.25% | Active | 3.61
15 | CCSc1nnc(C(C)Oc2ccc3ccccc3c2)n1CC (centres undefined) | inactive | inactive | Active | Active | 4.5
16 | CC(Oc1ccc2ccccc2c1)C(=O)N1N=C(c2ccccc2)CC1(O)c1ccccc1 (centres undefined) | inactive | inactive | 49.73% | – | 3.99
17 | CC1=NN(C(=O)C(C)Oc2ccc3ccccc3c2)C(=O)C1 (centres undefined) | 15.89% | – | Active | 21.74% | 4.54
